Data on 10 compounds can be found in ChEMBL document CHEMBL1240414, “Synthesis and anticonvulsant activity of new 6-methyl-1-substituted-4,6-diazaspiro[2.4]heptane-5,7-diones” (Eur J Med Chem, 2010).

Structures are written as SMILES. Activity calls are given as the source filed them.

Data set [1] deals with Mus musculus. Kind of data set: Anticonvulsant activity in Kunming mouse assessed as protection against maximal electroshock-induced seizures at 30 mg/kg, ip after 0.5 hrs. Format: functional, organism-based. Set-up: dose 30 mg/kg. (In general: Protection in the maximal electroshock model is a classic sign of anticonvulsant action.)
Data set [2] deals with Mus musculus. Kind of data set: Anticonvulsant activity in Kunming mouse assessed as protection against maximal electroshock-induced seizures at 100 mg/kg, ip after 0.5 hrs. Format: functional, organism-based. Also on record: dose 100 mg/kg.
Data set [3] has as its system Mus musculus. Put plainly: Anticonvulsant activity in Kunming mouse assessed as protection against maximal electroshock-induced seizures at 30 mg/kg, ip after 4 hrs. Format: functional, organism-based. Set-up: dose 30 mg/kg.
For data set [4], the system named is Mus musculus. Put plainly: Anticonvulsant activity in Kunming mouse assessed as protection against subcutaneous pentylenetetrazole-induced seizures at 30 mg/kg, ip after 0.5 hrs. Set-up: dose 30 mg/kg. The format is functional, organism-based. Summed up:
(§1)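 Male Kunming mice (20 ± 2.0 g) received the compound ip as a suspension in 0.5% methylcellulose at 30, 100 or 300 mg/kg, one to four mice per dose. Pentylenetetrazole in 0.9% saline was given sc at 0.5 h and 4.0 h after dosing. Protection meant no threshold seizure (one clonic spasm episode of at least 5 s). Scored as protected/tested.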

Data set [5] has as its system Mus musculus. Put plainly: Anticonvulsant activity in Kunming mouse assessed as protection against subcutaneous pentylenetetrazole-induced seizures at 100 mg/kg, ip after 0.5 hrs. The format is functional, organism-based. Also on record: dose 100 mg/kg. Summed up: as §1
The subject of data set [6] is Mus musculus. Put plainly: Anticonvulsant activity in Kunming mouse assessed as protection against subcutaneous pentylenetetrazole-induced seizures at 30 mg/kg, ip after 4 hrs. The format is functional, organism-based. Set-up: dose 30 mg/kg. In a few lines:
as §1

In data set [7] the test system is Mus musculus. Kind of data set: Anticonvulsant activity in Kunming mouse assessed as protection against subcutaneous pentylenetetrazole-induced seizures at 100 mg/kg, ip after 4 hrs. Also on record: dose 100 mg/kg. The format is functional, organism-based. Summed up: as §1
Data set [8] concerns Mus musculus. Kind of data set: Anticonvulsant activity in Kunming mouse assessed as protection against subcutaneous pentylenetetrazole-induced seizures at 300 mg/kg, ip after 4 hrs. The format is functional, organism-based. Also on record: dose 300 mg/kg. In a few lines:
as §1

The test system of data set [9] is Mus musculus. Put plainly: Neurotoxicity in Kunming mouse assessed as minimum motor impairment at 30 mg/kg, ip after 0.5 hrs by rotarod test. Format: toxicity, organism-based. Set-up: dose 30 mg/kg, route intraperitoneal. To be noted: in vivo. Summed up:
(§2)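 Rotorod neurotoxicity in male Kunming mice (20 ± 2.0 g) given ip doses of 30, 100 or 300 mg/kg as a suspension in 0.5% methylcellulose, one to four mice per dose. Motor impairment was examined at 0.5 h and 4.0 h after injection. Reported as number of animals showing toxicity/number tested.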
On the technique in general: In the rotarod test animals must keep their balance on a rotating rod.

Data set [10] concerns Mus musculus. Put plainly: Neurotoxicity in Kunming mouse assessed as minimum motor impairment at 100 mg/kg, ip after 0.5 hrs by rotarod test. To be noted: in vivo. Set-up: dose 100 mg/kg, route intraperitoneal. The format is toxicity, organism-based. Summed up: as §2
Data set [11] has as its system Mus musculus. Put plainly: Neurotoxicity in Kunming mouse assessed as minimum motor impairment at 300 mg/kg, ip after 0.5 hrs by rotarod test. Format: toxicity, organism-based. Also on record: dose 300 mg/kg, route intraperitoneal. Conditions: in vivo. In a few lines:
as §2

Data set [12] has as its system Mus musculus. Put plainly: Neurotoxicity in Kunming mouse assessed as minimum motor impairment at 30 mg/kg, ip after 4 hrs by rotarod test. The format is toxicity, organism-based. Set-up: dose 30 mg/kg, route intraperitoneal. Conditions: in vivo. In a few lines:
as §2

The subject of data set [13] is Mus musculus. Put plainly: Neurotoxicity in Kunming mouse assessed as minimum motor impairment at 100 mg/kg, ip after 4 hrs by rotarod test. To be noted: in vivo. Also on record: dose 100 mg/kg, route intraperitoneal. The format is toxicity, organism-based. Summed up:
as §2

Data set [14] relates to Mus musculus. Kind of data set: Neurotoxicity in Kunming mouse assessed as minimum motor impairment at 300 mg/kg, ip after 4 hrs by rotarod test. Format: toxicity, organism-based. Also on record: dose 300 mg/kg, route intraperitoneal. Conditions: in vivo. In a few lines:
as §2

Data set [15] has as its system Mus musculus. Kind of data set: Anticonvulsant activity in Kunming mouse assessed as protection against maximal electroshock-induced seizures at 300 mg/kg, ip after 0.5 hrs. Set-up: dose 300 mg/kg. Format: functional, organism-based.
Data set [16] concerns Mus musculus. Kind of data set: Anticonvulsant activity in Kunming mouse assessed as protection against maximal electroshock-induced seizures at 100 mg/kg, ip after 4 hrs. Format: functional, organism-based. Also on record: dose 100 mg/kg.
Data set [17] deals with Mus musculus. Put plainly: Anticonvulsant activity in Kunming mouse assessed as protection against subcutaneous pentylenetetrazole-induced seizures at 300 mg/kg, ip after 0.5 hrs. Format: functional, organism-based. Set-up: dose 300 mg/kg. In a few lines:
as §1

Data set [18] deals with Mus musculus. Put plainly: Anticonvulsant activity in Kunming mouse assessed as protection against maximal electroshock-induced seizures at 300 mg/kg, ip after 4 hrs. Also on record: dose 300 mg/kg. Format: functional, organism-based.

Turning to `CC(C)CC1CC12NC(=O)N(C)C2=O` (stereo not given), the outcome in the data set on Mus musculus [1], in the data set with Mus musculus [2] and in the data set on Mus musculus [4] was Active. Moreover, the result in the data set with Mus musculus [3], with Mus musculus [5], in the data set with Mus musculus [6], in the data set on Mus musculus [7] and with Mus musculus [8] was inactive. Besides, the Activity result with Mus musculus [9] is given as “Toxic”; in the data set on Mus musculus [10] it was “Non-toxic”; in the data set on Mus musculus [11], “Toxic”; in the data set on Mus musculus [12], “Non-toxic”; in the data set on Mus musculus [13] it was “Non-toxic”; in the data set on Mus musculus [14], “Non-toxic”.

On to `CCC(CC)C1CC12NC(=O)N(C)C2=O` (stereo not given), for which the result with Mus musculus [1], in the data set with Mus musculus [3], in the data set on Mus musculus [16], in the data set on Mus musculus [4], in the data set with Mus musculus [5] and in the data set with Mus musculus [17] was inactive. Besides, the result with Mus musculus [6] and in the data set with Mus musculus [7] was inactive. Further, the outcome in the data set with Mus musculus [15] was Active. The Activity result in the data set on Mus musculus [9], with Mus musculus [10], in the data set with Mus musculus [11], with Mus musculus [12], in the data set with Mus musculus [13] and with Mus musculus [14] was “Non-toxic” in each case.

Regarding `CN1C(=O)NC2(CC2c2ccc(Cl)cc2)C1=O` (stereo not given), the result with Mus musculus [1], with Mus musculus [3], in the data set with Mus musculus [16], in the data set with Mus musculus [4], in the data set on Mus musculus [5] and in the data set on Mus musculus [6] was inactive. Also, the outcome with Mus musculus [7] and with Mus musculus [8] was inactive. Further, in the data set on Mus musculus [2], the result was Active. The Activity result is reported as “Non-toxic” in the data set on Mus musculus [9], “Toxic” in the data set with Mus musculus [10], “Non-toxic” in the data set with Mus musculus [12] and “Toxic” with Mus musculus [13].

On to `Cc1ccc(C2CC23NC(=O)N(C)C3=O)cc1` (stereo not given), for which the result in the data set on Mus musculus [1] and in the data set with Mus musculus [2] was Active. Also, the result in the data set on Mus musculus [3], with Mus musculus [4], with Mus musculus [5], in the data set with Mus musculus [6] and in the data set with Mus musculus [7] was inactive. Besides, the Activity result is reported as “Non-toxic” in the data set with Mus musculus [9]; “Non-toxic” with Mus musculus [10]; “Toxic” in the data set with Mus musculus [11]; “Non-toxic” with Mus musculus [12]; “Non-toxic” in the data set on Mus musculus [13]; “Non-toxic” in the data set with Mus musculus [14].

Take `COc1ccc(OC)c(C2CC23NC(=O)N(C)C3=O)c1` (stereo not given): the outcome in the data set with Mus musculus [1] and in the data set on Mus musculus [2] was Active. Further, the outcome in the data set with Mus musculus [3], in the data set with Mus musculus [4], in the data set with Mus musculus [5], in the data set on Mus musculus [17], in the data set on Mus musculus [6] and with Mus musculus [7] was inactive. Also, the outcome in the data set on Mus musculus [8] was inactive. The Activity result with Mus musculus [9], with Mus musculus [10], in the data set with Mus musculus [12] and in the data set with Mus musculus [13] was “Non-toxic” throughout.

Consider `CC(C)C1CC12NC(=O)N(C)C2=O` (stereo not given), for which the result in the data set on Mus musculus [1], in the data set with Mus musculus [2] and in the data set with Mus musculus [18] was Active. Also, the result in the data set with Mus musculus [4], in the data set on Mus musculus [5], with Mus musculus [17], with Mus musculus [6], in the data set on Mus musculus [7] and in the data set on Mus musculus [8] was inactive. The Activity result with Mus musculus [9], in the data set with Mus musculus [10], in the data set on Mus musculus [11], in the data set with Mus musculus [12] and with Mus musculus [13] was “Non-toxic” each time.

In the case of `COc1cc(C2CC23NC(=O)N(C)C3=O)cc(OC)c1OC` (stereo not given), the outcome in the data set with Mus musculus [1], in the data set on Mus musculus [3], in the data set with Mus musculus [16], in the data set with Mus musculus [4], in the data set on Mus musculus [5] and in the data set with Mus musculus [6] was inactive. Further, the result with Mus musculus [7] was inactive. Besides, the result in the data set with Mus musculus [2] and with Mus musculus [18] was Active. The Activity result in the data set with Mus musculus [9], in the data set with Mus musculus [10], in the data set with Mus musculus [11], in the data set with Mus musculus [12], in the data set on Mus musculus [13] and in the data set on Mus musculus [14] was “Non-toxic” throughout.

Take `CCC1CC12NC(=O)N(C)C2=O` (stereo not given): the result with Mus musculus [1], in the data set on Mus musculus [3], in the data set on Mus musculus [16], in the data set with Mus musculus [4], in the data set on Mus musculus [5] and with Mus musculus [17] was inactive. The outcome in the data set on Mus musculus [6] and in the data set on Mus musculus [7] was inactive. Further, the outcome in the data set on Mus musculus [15] and with Mus musculus [18] was Active. Besides, the Activity entry with Mus musculus [9], in the data set on Mus musculus [10], with Mus musculus [11], in the data set on Mus musculus [12] and in the data set with Mus musculus [13] was “Non-toxic” throughout.

Turning to `COc1ccc(C2CC23NC(=O)N(C)C3=O)cc1OC` (stereo not given), the result in the data set on Mus musculus [1], in the data set with Mus musculus [2] and in the data set on Mus musculus [18] was Active. The outcome in the data set on Mus musculus [3], in the data set with Mus musculus [4], in the data set on Mus musculus [5], in the data set on Mus musculus [6] and with Mus musculus [7] was inactive. Moreover, the Activity result in the data set with Mus musculus [9], in the data set on Mus musculus [10], in the data set on Mus musculus [12] and in the data set on Mus musculus [13] was “Non-toxic” throughout.

For the compound `CCCC1CC12NC(=O)N(C)C2=O` (stereo not given), the result with Mus musculus [1], in the data set on Mus musculus [3], in the data set on Mus musculus [4], in the data set on Mus musculus [5], with Mus musculus [17] and in the data set on Mus musculus [6] was inactive. Moreover, the result in the data set on Mus musculus [7] and with Mus musculus [8] was inactive. The outcome in the data set with Mus musculus [2] and in the data set with Mus musculus [18] was Active. Moreover, the Activity result in the data set on Mus musculus [9] is listed as “Toxic”; in the data set with Mus musculus [10], “Non-toxic”; with Mus musculus [11], “Toxic”; with Mus musculus [12] it was “Non-toxic”; with Mus musculus [13] it was “Non-toxic”; in the data set with Mus musculus [14] it was “Toxic”.
